Compound activity deposited in PubChem BioAssay by Broad Institute.
The full list was thinned out, with hits kept by preference.
E-sel inducer: E-selectin induction on HUVECs. HUVEC E-selectin immunofluorescence imaging; normalized: neutral wells 0, TNF-alpha wells 100. 260,000 compounds, 0.37% hits. activation, % at 7.58 µM. P16581;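 active = mean E-selectin-positive cell signal at least 10% of the positive control, reached in at least 60% of replicates, without over 20% cell loss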
Target sequence (P16581 whole entry, looked up): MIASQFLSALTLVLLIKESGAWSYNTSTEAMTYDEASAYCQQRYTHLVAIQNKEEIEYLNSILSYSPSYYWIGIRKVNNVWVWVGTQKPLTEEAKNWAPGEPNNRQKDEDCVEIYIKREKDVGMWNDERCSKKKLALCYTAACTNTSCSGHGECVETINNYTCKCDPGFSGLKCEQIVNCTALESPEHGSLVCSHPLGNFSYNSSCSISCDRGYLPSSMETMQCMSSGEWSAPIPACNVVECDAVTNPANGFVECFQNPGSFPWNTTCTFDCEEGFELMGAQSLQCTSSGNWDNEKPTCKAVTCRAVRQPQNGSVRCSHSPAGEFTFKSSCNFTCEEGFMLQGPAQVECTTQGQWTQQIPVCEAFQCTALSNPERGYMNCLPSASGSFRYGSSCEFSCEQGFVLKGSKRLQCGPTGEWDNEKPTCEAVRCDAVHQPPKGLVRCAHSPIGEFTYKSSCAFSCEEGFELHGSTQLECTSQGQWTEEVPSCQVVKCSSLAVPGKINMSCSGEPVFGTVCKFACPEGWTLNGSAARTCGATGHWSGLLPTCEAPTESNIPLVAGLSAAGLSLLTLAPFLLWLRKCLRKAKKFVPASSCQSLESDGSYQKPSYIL
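assay system = HUVEC, human umbilical vein endothelial cells | input = 3,000 HUVEC seeded per well | medium = EGM-2 growth medium on 0.1% gelatin-coated wells | dosing = one compound dose added by pin transfer | signal = immunofluorescence imaging | read-out basis = % PE-positive cells | control set = TNF-alpha, DMSO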
Hits are given with their value; 0 = inactive.

SMILES	E-sel inducer
COc1cc(OC)cc(N(C(=O)c2snc(C(N)=O)c2N)C(C(=O)NCC2CCCO2)c2ccc(C)o2)c1 (configuration not stated)	44.1
CC1CCCC(C)N1C(=O)CSc1nc2c(c(=O)n(C)c(=O)n2C)n1C (configuration not stated)	27
Cc1ccc(S(=O)(=O)N(C)C[C@H]2Oc3ccc(NC(=O)Nc4c(C)noc4C)cc3C(=O)N([C@H](C)CO)C[C@@H]2C)cc1	0
COc1ccc(S(=O)(=O)N(C)C[C@H]2Oc3ccc(NC(=O)C4CCCCC4)cc3CC(=O)N([C@H](C)CO)C[C@H]2C)cc1	0
CCCC#Cc1ccc2c(c1)O[C@@H](CN(C)S(=O)(=O)c1cccc(OC)c1)[C@@H](C)CN([C@@H](C)CO)S2(=O)=O	97.8
COc1ccc(S(=O)(=O)Nc2ccc3c(c2)C(=O)N([C@H](C)CO)C[C@H](C)[C@H](CN(C)C(=O)Nc2cccc4ccccc24)O3)cc1	0
Cn1c(CNS(=O)(=O)c2cccc(Cl)c2)cc(=O)n(C)c1=O	0
C[C@@H]1CN([C@@H](C)CO)C(=O)c2cc(NS(=O)(=O)c3ccccc3)ccc2O[C@H]1CN(C)Cc1ccc(-c2ccccc2)cc1	0
CCC(=O)N1C[C@@H](C)[C@H](OC)CN(C)C(=O)c2cc(NC(=O)Nc3cccc(F)c3)ccc2OC[C@H]1C	0
CO[C@H](CN(C)Cc1nccs1)[C@H](C)CN([C@H](C)CO)S(=O)(=O)c1ccc(C)cc1	0
COc1ccc(S(=O)(=O)Nc2ccc3c(c2)C(=O)N([C@@H](C)CO)C[C@@H](C)[C@@H](CN(C)Cc2ccc(Cl)c(Cl)c2)O3)cc1	42
C[C@H]1CN([C@@H](C)CO)C(=O)c2cccc(NS(=O)(=O)c3ccccc3)c2O[C@@H]1CN(C)Cc1ccc(Oc2ccccc2)cc1	0
CCCC(=O)Nc1ccc2c(c1)OC[C@@H](C)N(C(=O)CN(C)C)C[C@@H](C)[C@@H](OC)CN(C)C2=O	0
Cc1noc(C)c1NC(=O)N(C)C[C@@H]1Oc2ccc(NC(=O)Cn3cnnn3)cc2C(=O)N([C@@H](C)CO)C[C@H]1C	0
O=C(CNc1ccccc1)N/N=C/c1ccc2c(c1)OCO2	31
CCOC(=O)C1CCCN(C(=O)c2ccccc2NS(=O)(=O)c2ccc(F)cc2)C1 (configuration not stated)	0
CCCNC(=O)N[C@H]1CC[C@H](CCn2cc(C3CCCCC3)nn2)O[C@H]1CO	0
C[C@H](CO)N1C[C@H](C)[C@@H](CN(C)C(=O)Nc2ccc3c(c2)OCO3)Oc2c(NS(=O)(=O)c3cn(C)cn3)cccc2C1=O	0
CCOC(=O)C1CCCN(C(=O)c2cc(S(=O)(=O)N3CCCCC3)ccc2C)C1 (configuration not stated)	0
O=C(N[C@H]1CC[C@H](CCNS(=O)(=O)Cc2ccccc2)O[C@@H]1CO)c1cnccn1	0
C[C@H](NC(=O)C[C@@H]1CC[C@H]2[C@@H](COC[C@@H](O)CN2Cc2cc(F)ccc2F)O1)c1ccccc1	0
C[C@H](CO)N1C[C@H](C)[C@@H](CN(C)S(=O)(=O)c2ccccc2)Oc2ccc(NC(=O)CCCN(C)C)cc2C1=O	0
COCCNC(=O)C[C@@H]1C[C@@H]2c3cc(NS(=O)(=O)c4ccc(F)cc4)ccc3O[C@@H]2[C@@H](CO)O1	0
Cc1ccc(S(=O)(=O)Nc2ccc3c(c2)C(=O)N([C@H](C)CO)C[C@H](C)[C@H](CN(C)Cc2ccc(-c4ccccc4)cc2)O3)cc1	0
CS(=O)(=O)Nc1ccc2c(c1)[C@@H]1C[C@@H](CC(=O)NCC3CC3)O[C@H](CO)[C@@H]1O2	0
SMILES	E-sel inducer
COc1ccc(S(=O)(=O)N(C)C[C@@H]2OCCCC[C@H](C)Oc3ccc(NC(=O)Nc4cccc5ccccc45)cc3C(=O)N([C@H](C)CO)C[C@H]2C)cc1	34
COc1ccc(NC(=O)Nc2cccc3c2O[C@@H](CN(C)C(=O)NC2CCCCC2)[C@H](C)CN([C@@H](C)CO)C3=O)cc1	0
CCCC#Cc1ccc2c(c1)O[C@@H](CN(C)C(=O)c1ccccc1)[C@@H](C)CN([C@@H](C)CO)S2(=O)=O	0
COc1ccc(C#Cc2ccc3c(c2)O[C@@H](CN(C)C(=O)Nc2cccc(OC)c2)[C@@H](C)CN([C@H](C)CO)S3(=O)=O)cc1	0
C[C@@H]1CN([C@@H](C)CO)C(=O)c2cccc(NS(=O)(=O)c3cccs3)c2O[C@H]1CN(C)S(=O)(=O)c1ccc(Cl)cc1	0
CCNC(=O)[C@@H]1[C@@H](CO)[C@@H]2Cn3c(ccc(-c4ccc(F)cc4)c3=O)[C@H]1N2C(C)=O	0
COc1ccc(NC(=O)Nc2cccc3c2O[C@H](CN(C)C(=O)NC2CCCCC2)[C@@H](C)CN([C@H](C)CO)C3=O)cc1	0
